Active and inactive are the calls of the source.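 Rule for the calls, unless noted: active = duplicate-averaged activation above buffer control mean plus 5 SD of those controls; inactive = the rest.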
Tests used:
[1] = nonspecific flux increase, KCNQ1-free cells – parental CHO cells, counter-screen for KCNQ1 potentiator project (AID 493006); details: parental CHO-K1 cells, FluxOR thallium flux, at 10 µM; active compounds read high;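 for activation: fluorescence ratio of max minus min over baseline after K+ and Tl+ depolarization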
Outline: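 Assay system: parental CHO-K1 cells lacking KCNQ1, loaded with FluxOR thallium dye; timing: dye 90 min RT, compound 20 min RT; signal: kinetic thallium-flux fluorescence; repeats: duplicate wells per compound, percent values averaged; benchmarks: buffer and R-L3 controls; reagent: Potassium/thallium depolarization pulse; read-out: fluorescence change ratio scaled 0% buffer, 100% R-L3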

[2] = target: Potassium voltage-gated channel subfamily KQT member 1 (Homo sapiens) (UniProt P51787); assay: enhancement of KCNQ1 channel thallium flux – FluxOR thallium flux, CHO cells, duplicates, confirmation (AID 493007;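 active = potentiation averaged over duplicate wells exceeding buffer-only control mean by more than 3 SD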;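 for outcome: cells depolarized by a potassium plus thallium sulfate stimulus after compound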); details: KCNQ1 cell line, FluxOR thallium flux fluorescence, at 10 µM; active compounds read high, % of reference activator effect, buffer zero
Sequence of Potassium voltage-gated channel subfamily KQT member 1 (Homo sapiens) (P51787 whole entry, looked up): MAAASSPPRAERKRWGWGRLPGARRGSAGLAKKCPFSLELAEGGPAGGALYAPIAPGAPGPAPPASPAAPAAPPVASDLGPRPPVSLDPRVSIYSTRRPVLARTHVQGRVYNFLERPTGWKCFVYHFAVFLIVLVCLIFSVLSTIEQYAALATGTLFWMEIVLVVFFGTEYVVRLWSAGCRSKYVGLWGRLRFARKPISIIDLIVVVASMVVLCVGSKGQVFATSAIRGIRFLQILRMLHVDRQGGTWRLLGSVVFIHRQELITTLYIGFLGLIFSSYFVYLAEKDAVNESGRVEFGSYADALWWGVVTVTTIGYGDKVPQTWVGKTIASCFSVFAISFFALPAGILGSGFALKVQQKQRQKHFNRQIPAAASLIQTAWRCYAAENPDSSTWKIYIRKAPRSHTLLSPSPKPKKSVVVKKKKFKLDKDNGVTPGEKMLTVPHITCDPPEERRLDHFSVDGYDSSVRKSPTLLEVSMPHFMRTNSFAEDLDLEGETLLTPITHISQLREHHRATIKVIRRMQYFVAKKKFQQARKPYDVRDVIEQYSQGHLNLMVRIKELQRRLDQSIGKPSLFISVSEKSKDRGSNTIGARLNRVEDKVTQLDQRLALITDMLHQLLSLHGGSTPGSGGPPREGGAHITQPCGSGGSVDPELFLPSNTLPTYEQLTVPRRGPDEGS
Outline: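 material = CHO cells stably expressing the KCNQ1 potassium channel | repeats = duplicate wells per compound | measure = percent activation between buffer and R-L3 responses | signal = FluxOR thallium-flux fluorescence, kinetic read | schedule = FluxOR dye loading 90 min, compound exposure 20 min, room temperature | control set = buffer and R-L3 controls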

[3] = target: Potassium voltage-gated channel subfamily KQT member 2 (Rattus norvegicus) (UniProt O88943); assay: KCNQ2 thallium flux enhancement – KCNQ2-CHO-K1 cells, selectivity assay for KCNQ1 potentiator project (AID 493009;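 active = mean duplicate potentiation above the buffer control mean plus 5 SD of buffer wells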;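 note: assay conditions were tuned for KCNQ1 rather than KCNQ2 modulators; signal is max minus min fluorescence divided by baseline after thallium stimulus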); details: FluxOR thallium flux fluorescence, at 10 µM; active compounds read high, scaled: buffer 0, activator control 100
Sequence of Potassium voltage-gated channel subfamily KQT member 2 (Rattus norvegicus) (O88943 whole entry, looked up): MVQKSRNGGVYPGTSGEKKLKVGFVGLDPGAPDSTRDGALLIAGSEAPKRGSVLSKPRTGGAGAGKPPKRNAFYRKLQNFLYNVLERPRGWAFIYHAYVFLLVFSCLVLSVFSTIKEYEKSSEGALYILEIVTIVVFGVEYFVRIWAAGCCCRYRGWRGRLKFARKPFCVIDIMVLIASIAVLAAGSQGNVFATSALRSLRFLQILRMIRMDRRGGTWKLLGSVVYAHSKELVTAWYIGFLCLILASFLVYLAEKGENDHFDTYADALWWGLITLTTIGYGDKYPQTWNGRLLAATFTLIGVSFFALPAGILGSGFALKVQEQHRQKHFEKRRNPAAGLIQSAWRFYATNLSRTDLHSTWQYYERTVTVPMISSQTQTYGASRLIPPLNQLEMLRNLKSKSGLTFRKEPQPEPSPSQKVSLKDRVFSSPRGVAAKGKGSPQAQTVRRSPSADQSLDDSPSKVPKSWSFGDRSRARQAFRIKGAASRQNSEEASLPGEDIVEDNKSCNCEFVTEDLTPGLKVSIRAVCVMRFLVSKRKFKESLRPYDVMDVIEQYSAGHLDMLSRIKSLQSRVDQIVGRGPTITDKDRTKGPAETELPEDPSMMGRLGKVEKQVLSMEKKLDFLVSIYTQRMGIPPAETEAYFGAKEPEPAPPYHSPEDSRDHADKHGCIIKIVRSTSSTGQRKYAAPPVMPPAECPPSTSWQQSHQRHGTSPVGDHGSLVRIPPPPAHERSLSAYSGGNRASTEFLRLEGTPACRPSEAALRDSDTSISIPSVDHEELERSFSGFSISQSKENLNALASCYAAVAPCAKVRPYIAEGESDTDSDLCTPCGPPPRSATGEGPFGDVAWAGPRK

[4] = target: Potassium voltage-gated channel subfamily KQT member 1 (Homo sapiens) (UniProt P51787); assay: KCNQ1 activators by electrophysiology – IonWorks patch clamp, KCNQ1-CHO cells, orthogonal assay for KCNQ1 potentiator project, confirmation (AID 493184;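 active = current rise at least 3 SD above the untreated control mean in each of two repeat wells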); details: automated patch clamp current, at 10 µM; active compounds read high
Outline: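 Assay system – CHO cells carrying KCNQ1 · Medium – pH 7.4 external bath · Probe or stimulus – depolarizing pulse to +40 mV from -90 mV · Compound dosing – one dose, 10 µM final · Measured by – automated perforated-patch electrophysiology · Measure – % potentiation of steady-state current relative to pre-compound · Repeats – two replicates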

O=c1c2cccnc2[nH]c(=S)n1CCC1=CCCCC1
activation [1]: 258% (active) | potentiation [2]: 64% (active) | potentiation [3]: 229% (active) | outcome [4]: inactive

COc1ccc(-n2nnnc2-c2ccccc2)cc1
outcome [1]: inactive | outcome [2]: inactive | outcome [3]: inactive | outcome [4]: inactive

O=c1c(O)c(-c2cccs2)oc2ccc(Cl)cc12
activation [1]: 570% (active) | potentiation [2]: 128% (active) | potentiation [3]: 553% (active) | outcome [4]: inactive

C=CCn1c(O)c(N=NC(=S)Nc2ccc(OC)c(Cl)c2)c2ccccc21
activation [1]: 191% (active) | potentiation [2]: 57% (active) | potentiation [3]: 215% (active) | outcome [4]: inactive

CCOC(=O)c1c(C)[nH]c(=S)c(C#N)c1-c1ccc(Cl)cc1
activation [1]: 150% (active) | potentiation [2]: 34.5% (active) | potentiation [3]: 170% (active) | outcome [4]: inactive

O=[N+]([O-])c1ccc(/C=C/C2=NN(c3ccccc3)C(c3ccco3)C2)o1 (stereo not drawn)
outcome [1]: inactive | outcome [2]: inactive | outcome [3]: inactive | outcome [4]: inactive

O=C(CNC(=O)c1sc2ccccc2c1Cl)OCc1ccccc1
outcome [1]: inactive | outcome [2]: inactive | outcome [3]: inactive | outcome [4]: inactive

O=C(NN1C(=O)C2C(c3ccccc3)C=CC(c3ccccc3)C2C1=O)c1ccncc1 (stereo not drawn)
activation [1]: 176% (active) | potentiation [2]: 18% (active) | potentiation [3]: 152% (active) | outcome [4]: inactive

O=C(NC(=S)NC1CCCc2ccccc21)c1ccco1 (stereo not drawn)
activation [1]: 188% (active) | potentiation [2]: 122% (active) | potentiation [3]: 272% (active) | outcome [4]: inactive

CCCn1c(=S)[nH]c2sc3c(c2c1=O)CCCC3
activation [1]: 418% (active) | potentiation [2]: 158% (active) | potentiation [3]: 434% (active) | outcome [4]: inactive

O=C(Nc1ccc2[nH]c(=S)sc2c1)Nc1ccccc1F
activation [1]: 150% (active) | potentiation [2]: 68% (active) | potentiation [3]: 240% (active) | outcome [4]: inactive

C=C(C)CNC(=O)c1ccc(OC2CCN(C(=O)COC)CC2)cc1
outcome [1]: inactive | outcome [2]: inactive | outcome [3]: inactive | outcome [4]: inactive

NNc1nc2ccc(Cl)cc2s1
outcome [1]: inactive | outcome [2]: inactive | outcome [3]: inactive | outcome [4]: inactive

C=CCn1c(O)c(N=NC(=S)Nc2ccccc2F)c2cc(S(=O)(=O)N3CCOCC3)ccc21
outcome [1]: inactive | potentiation [2]: 26.5% (active) | outcome [3]: inactive | outcome [4]: inactive

Cc1cc(C)cc(-n2ccnc2SCC(=O)Nc2nccs2)c1
outcome [1]: inactive | outcome [2]: inactive | outcome [3]: inactive | outcome [4]: inactive

Cc1[nH]n2c(=O)cc(C(C)(C)C)nc2c1-c1ccccc1
activation [1]: 227% (active) | potentiation [2]: 33.5% (active) | potentiation [3]: 224% (active) | outcome [4]: inactive

COc1ccc(C(=O)On2c(-c3ccc(Br)cc3)nc3ccccc3c2=O)cc1
outcome [1]: inactive | outcome [2]: inactive | outcome [3]: inactive | outcome [4]: inactive

COc1cc(OC)cc(C(=O)NC(=S)N2CCCCCC2)c1
outcome [1]: inactive | potentiation [2]: 48% (active) | potentiation [3]: 198% (active) | outcome [4]: inactive

COc1cnc(-c2ccccn2)nc1Oc1ccccc1Cl
outcome [1]: inactive | outcome [2]: inactive | outcome [3]: inactive | outcome [4]: inactive

CCOC(=O)c1sc(N2N=C(C)C(N=Nc3cccc(C)c3)C2=O)nc1C (stereo not drawn)
outcome [1]: inactive | potentiation [2]: 31% (active) | potentiation [3]: 148% (active) | outcome [4]: inactive

CCOC(=O)c1sc2nc(C)[nH]c(=S)c2c1C
activation [1]: 198% (active) | potentiation [2]: 52% (active) | potentiation [3]: 214% (active) | outcome [4]: inactive

CCCCC(Nc1ncnc2ccccc12)C(=O)O (stereo not drawn)
outcome [1]: inactive | outcome [2]: inactive | outcome [3]: inactive | outcome [4]: inactive

C=CCN(CC=C)C(=S)NC(=O)Cc1cccc2ccccc12
activation [1]: 210% (active) | potentiation [2]: 68.5% (active) | potentiation [3]: 245% (active) | outcome [4]: inactive

CN1CCN(c2nc(-c3cccs3)cc(C(F)(F)F)n2)CC1
activation [1]: 142% (active) | outcome [2]: inactive | outcome [3]: inactive | outcome [4]: inactive

O=C(NNC(=S)NC(=O)c1sc2ccccc2c1Cl)c1ccc(Cl)cc1
activation [1]: 320% (active) | potentiation [2]: 168% (active) | potentiation [3]: 319% (active) | outcome [4]: inactive

O=C(NC(=S)Nc1nc2ccc(F)cc2s1)c1ccco1
activation [1]: 282% (active) | potentiation [2]: 132% (active) | potentiation [3]: 331% (active) | outcome [4]: inactive

O=C(Nc1ccc(N2CCN(c3ccc(O)cc3)CC2)cc1)Oc1ccccc1
outcome [1]: inactive | outcome [2]: inactive | outcome [3]: inactive | outcome [4]: inactive

COCCN1CCCC(CNCc2cn(C)nc2-c2ccc(Oc3ccccc3)cc2)C1 (stereo not drawn)
outcome [1]: inactive | outcome [2]: inactive | outcome [3]: inactive | outcome [4]: inactive

O=C(Nc1nc2c(Br)cc(Br)cc2c(=O)s1)C1CCC1
activation [1]: 192% (active) | potentiation [2]: 29% (active) | potentiation [3]: 176% (active) | outcome [4]: inactive

COC(=O)c1ccc(COC(=O)c2ccccc2OC)cc1
outcome [1]: inactive | outcome [2]: inactive | outcome [3]: inactive | outcome [4]: inactive

CCN(CC)CCn1c(OC)cc(=O)[nH]c1=O
outcome [1]: inactive | outcome [2]: inactive | outcome [3]: inactive | outcome [4]: inactive

Cc1ccc2sc(N(CCCN(C)C)C(=O)CCS(=O)(=O)c3ccccc3)nc2c1C
outcome [1]: inactive | outcome [2]: inactive | outcome [3]: inactive | outcome [4]: inactive

— PubChem BioAssay
